Assay results: ChEMBL document CHEMBL5252510, “A Novel Potent Oral Series of VEGFR2 Inhibitors Abrogate Tumor Growth by Inhibiting Angiogenesis” (J Med Chem, 2016)
Calls of active or inactive are those of the source. No cut-off for these calls is given here.

Experiments:
[1] = target: Tyrosine-protein kinase ABL1 (Homo sapiens) (UniProt P00519); assay: Inhibition of human recombinant GST-fused ABL expressed in baculovirus expression system using poly-Glu-Tyr (4:1) as substrate measured after 10 mins in presence of gamma-[33P]-ATP by scintillation counting analysis
Outline: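 GST-fused kinase domains were expressed in baculovirus and purified on glutathione-Sepharose. 10 min at ambient temperature, stopped with EDTA. Filter binding and scintillation counting. IC50 by linear regression of percent inhibition.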

[2] = Half-life in OFA rat at 2.5 mg/kg, iv measured upto 24 hrs by HPLC/UV analysis; type: ADME, organism-based; details: in vivo
Outline: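 Catheters were placed in the femoral artery and vein of female OFA rats, followed by 96 h recovery. IV doses went into the femoral vein: 2.5 mg/kg in ethanol/dimethylisosorbide/PEG400/5 % glucose (10/15/35/40), or 1 mg/kg in NMP/PEG200 (30:70). Plasma samples at 5, 15, 30 min and 1, 2, 4, 6, 8, 24 h. Parameters reported over 24 h. n=2–4.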

[3] = Half life in OFA rat at 25 mg/kg, po measured upto 24 hrs by HPLC/UV analysis; type: ADME, organism-based; details: in vivo
Outline: (§1)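 Female OFA rats, femoral artery/vein catheterized and recovered 96 h. Oral gavage of a micronized suspension in 0.5 % carboxymethyl cellulose at 25 or 3 mg/kg. Bioavailability taken against femoral-vein iv dosing. Plasma sampled 5 min–24 h (9 time points).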

[4] = Oral bioavailability in OFA rat at 3 mg/kg measured upto 24 hrs by HPLC/UV analysis; type: ADME, organism-based; details: in vivo; outline: as §1

Chain of Tyrosine-protein kinase ABL1 (Homo sapiens) (P00519 whole entry, the tested form may be a part): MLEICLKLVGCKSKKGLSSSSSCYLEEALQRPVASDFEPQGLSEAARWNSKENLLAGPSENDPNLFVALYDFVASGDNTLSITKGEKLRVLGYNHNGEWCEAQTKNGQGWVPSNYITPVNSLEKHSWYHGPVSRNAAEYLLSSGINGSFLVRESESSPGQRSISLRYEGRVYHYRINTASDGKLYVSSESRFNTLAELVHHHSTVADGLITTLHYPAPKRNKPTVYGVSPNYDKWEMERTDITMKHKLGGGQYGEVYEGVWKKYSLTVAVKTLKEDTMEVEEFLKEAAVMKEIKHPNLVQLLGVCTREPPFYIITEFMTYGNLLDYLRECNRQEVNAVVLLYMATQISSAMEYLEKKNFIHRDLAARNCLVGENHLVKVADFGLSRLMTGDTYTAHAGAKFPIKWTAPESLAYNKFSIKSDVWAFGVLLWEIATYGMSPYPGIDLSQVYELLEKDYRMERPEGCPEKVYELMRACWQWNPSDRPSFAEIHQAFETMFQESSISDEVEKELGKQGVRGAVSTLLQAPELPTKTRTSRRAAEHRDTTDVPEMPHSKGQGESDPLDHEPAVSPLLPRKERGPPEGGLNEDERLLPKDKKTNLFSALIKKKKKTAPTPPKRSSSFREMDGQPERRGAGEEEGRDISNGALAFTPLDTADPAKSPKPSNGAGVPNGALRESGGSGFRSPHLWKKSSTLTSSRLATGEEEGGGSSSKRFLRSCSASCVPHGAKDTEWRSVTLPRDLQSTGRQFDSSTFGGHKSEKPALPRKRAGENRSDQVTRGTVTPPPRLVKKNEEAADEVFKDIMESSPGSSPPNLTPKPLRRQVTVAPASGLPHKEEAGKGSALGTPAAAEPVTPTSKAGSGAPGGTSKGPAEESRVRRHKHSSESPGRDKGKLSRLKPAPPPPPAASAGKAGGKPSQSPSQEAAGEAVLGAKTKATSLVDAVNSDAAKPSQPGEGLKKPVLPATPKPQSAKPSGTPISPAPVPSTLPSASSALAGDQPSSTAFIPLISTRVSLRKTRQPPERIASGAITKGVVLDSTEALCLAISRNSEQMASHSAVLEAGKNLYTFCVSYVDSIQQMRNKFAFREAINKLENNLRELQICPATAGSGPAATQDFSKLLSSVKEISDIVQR

Row | Compound | inhibition [1] | half-life [2] [h] | half-life [3] [h] | bioavailability [4] [%]
1 | Nc1nccc(Oc2ccc3c(C(=O)Nc4cccc(C(F)(F)F)c4)cccc3c2)n1 | Active | 2 | 2 | 
2 | O=C(Nc1cccc(C(F)(F)F)c1)c1cccc2cc(Oc3cc(CO)ncn3)ccc12 [BFH-772] |  |  |  | 46
